Reference: ChEMBL document CHEMBL3817832, “Optimizing Ligand Efficiency of Selective Androgen Receptor Modulators (SARMs)” (ACS Med Chem Lett, 2016)
Converted amounts (≈) assume the structure as drawn.

Assays:
[1] = Oral bioavailability in Wistar Han rat at 10 mg/kg, administered as single dose via oral gavage by LC-MS/MS analysis; assay type: ADME, organism-based; details: in vivo
[2] = Kinetic aqueous solubility of the compound in PBS at pH 7.4 after 1 hr by chemiluminescent nitrogen detection method; assay type: physicochemical; details: read-out: Kinetic_solubility
Procedure, shortened: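 High-throughput kinetic aqueous solubility at pH 7.4. The test compound is added from a DMSO stock, and dissolved compound is quantified by chemiluminescent nitrogen detection (CLND).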

Androgen receptor = target: T1, Androgen receptor (Homo sapiens, UniProt P10275); assay: Modulation of human androgen receptor expressed in African green monkey CV1 cells after 24 hrs by luciferase reporter gene assay; assay type: cell-based, CV-1
T1 sequence (P10275 whole entry): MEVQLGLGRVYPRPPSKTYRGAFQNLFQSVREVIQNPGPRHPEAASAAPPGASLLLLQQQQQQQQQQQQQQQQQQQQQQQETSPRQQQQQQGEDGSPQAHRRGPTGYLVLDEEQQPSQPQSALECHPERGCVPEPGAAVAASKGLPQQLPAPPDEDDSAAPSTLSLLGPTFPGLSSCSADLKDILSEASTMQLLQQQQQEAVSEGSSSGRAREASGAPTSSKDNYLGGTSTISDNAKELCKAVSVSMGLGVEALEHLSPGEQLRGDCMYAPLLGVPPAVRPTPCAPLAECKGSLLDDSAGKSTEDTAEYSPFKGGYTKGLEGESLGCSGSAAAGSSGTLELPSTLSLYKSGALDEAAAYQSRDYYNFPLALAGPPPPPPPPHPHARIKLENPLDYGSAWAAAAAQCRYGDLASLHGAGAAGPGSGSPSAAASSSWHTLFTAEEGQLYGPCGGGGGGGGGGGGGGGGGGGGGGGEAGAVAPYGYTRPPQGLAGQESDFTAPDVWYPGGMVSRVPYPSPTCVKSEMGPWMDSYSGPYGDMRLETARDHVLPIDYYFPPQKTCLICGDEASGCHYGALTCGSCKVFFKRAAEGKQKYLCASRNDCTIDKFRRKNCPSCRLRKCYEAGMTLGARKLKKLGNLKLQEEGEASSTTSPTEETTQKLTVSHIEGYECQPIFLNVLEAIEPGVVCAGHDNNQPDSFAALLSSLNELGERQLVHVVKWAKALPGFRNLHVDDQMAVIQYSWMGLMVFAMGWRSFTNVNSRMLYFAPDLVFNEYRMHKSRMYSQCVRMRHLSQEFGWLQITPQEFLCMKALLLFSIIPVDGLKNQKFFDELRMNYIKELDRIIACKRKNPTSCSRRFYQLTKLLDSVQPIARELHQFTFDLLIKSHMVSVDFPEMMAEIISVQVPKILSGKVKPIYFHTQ
Procedure, shortened: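 Functional AR activity is read out by a luciferase reporter gene assay in mammalian cells transfected with the human AR gene. EC50 is derived from the response and reported as pEC50 (−log EC50).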

[3] = Half life in Wistar Han rat at 5 mg/kg, administered as single dose via oral gavage by LC-MS/MS analysis; assay type: ADME, organism-based; details: in vivo
[4] = […] in iv dosed Wistar Han rat administered as single dose by LC-MS/MS analysis; assay type: ADME, organism-based; details: in vivo

Q: Which bioavailability [1] does the source give for Cc1c(C(O)(C2CC2)C(F)(F)F)ccc(C#N)c1C(F)(F)F (stereo not drawn) here?
A: 37%

Q: What about the solubility kinetic at 1 h [2] of the same molecule?
A: 245 µM (≈ 79.2 µg/mL)

Q: And the EC50 (Androgen receptor)?
A: 0.0316 nM

Q: And the half-life [3]?
A: 10 h

Q: For Cc1c(C(O)(C(C)C)C(F)(F)F)ccc(C#N)c1C(F)(F)F (stereo not drawn), which EC50 (Androgen receptor) is on record?
A: 0.251 nM

Q: Which EC50 (Androgen receptor) does the source give for Cc1c(C(C)(O)C(F)(F)F)ccc(C#N)c1C(F)(F)F (stereo not drawn) here?
A: 3.98 nM

Q: For CC(C)C(O)(c1ccc(C#N)c(Cl)c1Cl)C(F)(F)F (stereo not drawn), which EC50 (Androgen receptor) is on record?
A: 0.794 nM

Q: Which EC50 (Androgen receptor) does the source give for Cc1c(C#N)ccc(C(O)(C(C)C)C(F)(F)F)c1C (stereo not drawn) here?
A: 12.6 nM

Q: For C=C(C)C(O)(c1ccc(C#N)c(C(F)(F)F)c1)C(F)(F)F (stereo not drawn), which EC50 (Androgen receptor) is on record?
A: 31.6 nM

Q: For C=CC(O)(c1ccc(C#N)c(C(F)(F)F)c1)C(F)(F)F (stereo not drawn), which EC50 (Androgen receptor) is on record?
A: 12.6 nM

Q: With N#Cc1ccc(C(O)(c2cscn2)C(F)(F)F)cc1C(F)(F)F (stereo not drawn) as the molecule, how does the EC50 (Androgen receptor) read?
A: 2 nM

Q: For Cc1c(C(O)(c2ccc(Cl)s2)C(F)(F)F)ccc(C#N)c1C(F)(F)F (stereo not drawn), which EC50 (Androgen receptor) is on record?
A: 5.62 nM

Q: With N#Cc1ccc(C(O)(c2ccco2)C(F)(F)F)cc1C(F)(F)F (stereo not drawn) as the molecule, how does the EC50 (Androgen receptor) read?
A: 1.26 nM

Q: Which bioavailability [1] does the source give for N#Cc1ccc(C(O)(C2CC2)C(F)(F)F)cc1Cl (stereo not drawn) here?
A: 80%

Q: And the solubility kinetic at 1 h [2]?
A: > 400 µM

Q: And the clearance [4]?
A: 12 mL/min/kg

Q: What about the EC50 (Androgen receptor) of the same molecule?
A: 0.398 nM

Q: And the half-life [3]?
A: 18 h

Q: For Cc1c(C(O)(C2CCC2)C(F)(F)F)ccc(C#N)c1C(F)(F)F (stereo not drawn), which EC50 (Androgen receptor) is on record?
A: 0.2 nM

Q: Which EC50 (Androgen receptor) does the source give for Cc1c(C(O)(c2ccc(Cl)o2)C(F)(F)F)ccc(C#N)c1C(F)(F)F (stereo not drawn) here?
A: 2.88 nM

Q: For Cc1c(C(O)(CC(C)(C)C)C(F)(F)F)ccc(C#N)c1Cl (stereo not drawn), which EC50 (Androgen receptor) is on record?
A: 3.98 nM

Q: Which EC50 (Androgen receptor) does the source give for Cc1c(C(O)(C(F)(F)F)C(F)(F)F)ccc(C#N)c1C(F)(F)F here?
A: 1.58 nM

Q: With N#Cc1ccc(C(O)(C2CCC2)C(F)(F)F)c(Cl)c1Cl (stereo not drawn) as the molecule, how does the EC50 (Androgen receptor) read?
A: 0.631 nM

Q: With Cc1c(C#N)ccc(C(O)(C2CC2)C(F)(F)F)c1C (stereo not drawn) as the molecule, how does the EC50 (Androgen receptor) read?
A: 1.58 nM

Q: For N#Cc1ccc(C(O)(C2CCCC2)C(F)(F)F)cc1Cl (stereo not drawn), which EC50 (Androgen receptor) is on record?
A: 3.16 nM

Q: Which EC50 (Androgen receptor) does the source give for N#Cc1ccc(C(O)(c2ccc(Cl)s2)C(F)(F)F)cc1C(F)(F)F (stereo not drawn) here?
A: 20 nM

Q: For CC(O)(c1ccc(C#N)c(Cl)c1Cl)C(F)(F)F (stereo not drawn), which EC50 (Androgen receptor) is on record?
A: 63.1 nM

Q: With CC(C)C(O)(c1ccc(C#N)c(C(F)(F)F)c1)C(F)(F)F (stereo not drawn) as the molecule, how does the EC50 (Androgen receptor) read?
A: 7.94 nM

Q: With N#Cc1ccc(C(O)(C2CCC2)C(F)(F)F)cc1C(F)(F)F (stereo not drawn) as the molecule, how does the EC50 (Androgen receptor) read?
A: 1.58 nM

Q: With Cc1c(C#N)ccc(C(O)(CC(C)(C)C)C(F)(F)F)c1C (stereo not drawn) as the molecule, how does the EC50 (Androgen receptor) read?
A: 20 nM

Q: For Cc1c(C(O)(c2ccco2)C(F)(F)F)ccc(C#N)c1C(F)(F)F (stereo not drawn), which EC50 (Androgen receptor) is on record?
A: 0.251 nM

Q: Which EC50 (Androgen receptor) does the source give for N#Cc1ccc(C(O)(c2ccc(Cl)o2)C(F)(F)F)cc1C(F)(F)F (stereo not drawn) here?
A: 2.51 nM

Q: With N#Cc1ccc(C(O)(C2CC2)C(F)(F)F)c(Cl)c1Cl (stereo not drawn) as the molecule, how does the EC50 (Androgen receptor) read?
A: 0.2 nM

Q: Which EC50 (Androgen receptor) does the source give for Cc1c(C(O)(C#CC(C)(C)C)C(F)(F)F)ccc(C#N)c1Cl (stereo not drawn) here?
A: 79.4 nM

Q: For Cc1c(C(O)(c2cocn2)C(F)(F)F)ccc(C#N)c1C(F)(F)F (stereo not drawn), which bioavailability [1] is on record?
A: 100%

Q: What about the solubility kinetic at 1 h [2] of the same molecule?
A: > 400 µM

Q: What about the EC50 (Androgen receptor) of the same molecule?
A: 0.501 nM

Q: What about the half-life [3] of the same molecule?
A: 5.5 h

Q: With CCC(O)(c1ccc(C#N)c(Cl)c1Cl)C(F)(F)F (stereo not drawn) as the molecule, how does the EC50 (Androgen receptor) read?
A: 2.51 nM

Q: Which EC50 (Androgen receptor) does the source give for Cc1c(C(O)(c2cscn2)C(F)(F)F)ccc(C#N)c1C(F)(F)F (stereo not drawn) here?
A: 5.89 nM

Q: For Cc1c(C(O)(c2nccs2)C(F)(F)F)ccc(C#N)c1C(F)(F)F (stereo not drawn), which EC50 (Androgen receptor) is on record?
A: 10.5 nM

Q: For Cc1c(C(O)(C(C)C)C(F)(F)F)ccc(C#N)c1Cl (stereo not drawn), which EC50 (Androgen receptor) is on record?
A: 0.794 nM

Q: With N#Cc1ccc(C(O)(c2nccs2)C(F)(F)F)cc1C(F)(F)F (stereo not drawn) as the molecule, how does the EC50 (Androgen receptor) read?
A: 2 nM

Q: Which EC50 (Androgen receptor) does the source give for Cc1c(C#N)ccc(C(C)(O)C(F)(F)F)c1C (stereo not drawn) here?
A: 2510 nM

Q: With CC(C)(C)C(O)(c1ccc(C#N)c(Cl)c1)C(F)(F)F (stereo not drawn) as the molecule, how does the EC50 (Androgen receptor) read?
A: 158 nM

Q: With N#Cc1ccc(C(O)(C2CC2)C(F)(F)F)cc1C(F)(F)F (stereo not drawn) as the molecule, how does the bioavailability [1] read?
A: 86%

Q: And the EC50 (Androgen receptor)?
A: 0.158 nM

Q: And the half-life [3]?
A: 20 h

Q: For Cc1c(C(C)(C)C(O)C(F)(F)F)ccc(C#N)c1C(F)(F)F (stereo not drawn), which EC50 (Androgen receptor) is on record?
A: 15.8 nM

Q: With N#Cc1ccc(C(O)(CO)C(F)(F)F)cc1C(F)(F)F (stereo not drawn) as the molecule, how does the EC50 (Androgen receptor) read?
A: 10000 nM

Q: With CC(C)C(O)(c1ccc(C#N)c(Cl)c1)C(F)(F)F (stereo not drawn) as the molecule, how does the EC50 (Androgen receptor) read?
A: 3.98 nM

Q: Which EC50 (Androgen receptor) does the source give for N#Cc1ccc(C(O)(C(F)(F)F)C(F)(F)F)cc1C(F)(F)F here?
A: 15.8 nM

Q: With CCC(O)(c1ccc(C#N)c(C(F)(F)F)c1)C(F)(F)F (stereo not drawn) as the molecule, how does the bioavailability [1] read?
A: 70%

Q: And the EC50 (Androgen receptor)?
A: 3.98 nM

Q: And the half-life [3]?
A: 83 h

Q: For N#Cc1ccc(C(O)(c2cocn2)C(F)(F)F)cc1C(F)(F)F (stereo not drawn), which bioavailability [1] is on record?
A: 83%

Q: And the solubility kinetic at 1 h [2]?
A: > 700 µM

Q: And the EC50 (Androgen receptor)?
A: 1.26 nM

Q: What about the half-life [3] of the same molecule?
A: 8 h

Q: For Cc1c(C(O)(C#CC2CC2)C(F)(F)F)ccc(C#N)c1Cl (stereo not drawn), which EC50 (Androgen receptor) is on record?
A: 15.8 nM

Q: With C/C=C(\C)C(O)(c1ccc(C#N)c(C(F)(F)F)c1)C(F)(F)F (stereo not drawn) as the molecule, how does the EC50 (Androgen receptor) read?
A: 39.8 nM

Q: With CC(C)(C)CC(O)(c1ccc(C#N)c(Cl)c1Cl)C(F)(F)F (stereo not drawn) as the molecule, how does the EC50 (Androgen receptor) read?
A: 3.16 nM

Q: With Cc1c(C(O)(C2CC2)C(F)(F)F)ccc(C#N)c1Cl (stereo not drawn) as the molecule, how does the EC50 (Androgen receptor) read?
A: 0.2 nM

Q: For Cc1c(C(O)(C(F)(F)F)C(F)(F)F)ccc(C#N)c1Cl, which EC50 (Androgen receptor) is on record?
A: 20 nM

Q: For Cc1c(C(O)(C(C)(C)C)C(F)(F)F)ccc(C#N)c1Cl (stereo not drawn), which EC50 (Androgen receptor) is on record?
A: 79.4 nM

Q: Which EC50 (Androgen receptor) does the source give for CC(C)CC(O)(c1ccc(C#N)c(Cl)c1Cl)C(F)(F)F (stereo not drawn) here?
A: 3.16 nM

Q: For N#Cc1ccc(C(O)(C2CCC2)C(F)(F)F)cc1Cl (stereo not drawn), which EC50 (Androgen receptor) is on record?
A: 1.58 nM

Q: With CCC(O)(c1ccc(C#N)c(Cl)c1C)C(F)(F)F (stereo not drawn) as the molecule, how does the EC50 (Androgen receptor) read?
A: 2 nM
